Data as given in ChEMBL document CHEMBL4382240, “Discovery of novel 2,5-dihydroxyterephthalamide derivatives as multifunctional agents for the treatment of Alzheimer's disease” (Bioorg Med Chem, 2018).
Active and inactive are the calls of the source. No cut-off for these calls is given here.

How the values were obtained:
[1] = target: T1, Acetylcholinesterase (Rattus norvegicus, UniProt P37136); assay: Inhibition of rat AChE
T1 sequence (P37136 whole entry): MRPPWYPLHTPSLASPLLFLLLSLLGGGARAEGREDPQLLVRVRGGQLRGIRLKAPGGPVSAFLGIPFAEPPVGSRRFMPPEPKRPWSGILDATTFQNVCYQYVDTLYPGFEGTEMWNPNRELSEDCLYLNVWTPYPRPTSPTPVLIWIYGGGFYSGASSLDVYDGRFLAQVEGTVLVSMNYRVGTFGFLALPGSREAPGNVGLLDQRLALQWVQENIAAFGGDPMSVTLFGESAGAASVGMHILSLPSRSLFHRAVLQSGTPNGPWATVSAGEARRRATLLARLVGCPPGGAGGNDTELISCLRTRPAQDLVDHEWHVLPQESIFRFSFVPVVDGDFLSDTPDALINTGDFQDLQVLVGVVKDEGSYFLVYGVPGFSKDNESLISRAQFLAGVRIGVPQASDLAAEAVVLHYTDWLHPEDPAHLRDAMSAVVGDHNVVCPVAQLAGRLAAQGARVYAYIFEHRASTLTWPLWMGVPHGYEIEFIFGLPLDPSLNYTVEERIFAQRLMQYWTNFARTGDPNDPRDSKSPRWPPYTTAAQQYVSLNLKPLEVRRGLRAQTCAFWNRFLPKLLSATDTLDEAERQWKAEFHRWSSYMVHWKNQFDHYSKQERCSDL
Outline: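 Ellman assay using 5% rat cortex homogenate, preincubated 5 min with iso-OMPA (4.0 mmol/L) to block BuChE. Acetylthiocholine iodide (1 mmol/L) with inhibitor dilutions in phosphate buffer ([…], pH 7.40), incubated 15 min at 37 °C. Stopped with 0.2% DTNB, absorbance read at 405 nm. IC50 as mean of three independent experiments, each in triplicate.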

[2] = Antioxidant activity assessed as trolox equivalent of APPH-induced radical scavenging activity at 5 uM preincubated for 15 mins followed by AAPH addition measured every minute for 90 mins by ORAC fluorescein assay; assay type: functional
Outline: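 ORAC-FL in 75 mM phosphate buffer, pH 7.4. Fluorescein (150 nM final) and sample (tested at 1–10 µM) incubated 15 min at 37 °C. AAPH (12 mM final) then added, and fluorescence (ex 485/em 535 nm) read every minute for 90 min. Trolox standard 1–8 µM; result expressed as µM Trolox equivalent per µM compound. Duplicate wells; three independent experiments.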

[3] = target: Acetylcholinesterase (Electrophorus electricus, UniProt O42275); assay: Inhibition of electric eel AChE using acetylthiocholine iodide as substrate after 15 mins by Ellman's method
Acetylcholinesterase (Electrophorus electricus, UniProt O42275), sequence (O42275 whole entry): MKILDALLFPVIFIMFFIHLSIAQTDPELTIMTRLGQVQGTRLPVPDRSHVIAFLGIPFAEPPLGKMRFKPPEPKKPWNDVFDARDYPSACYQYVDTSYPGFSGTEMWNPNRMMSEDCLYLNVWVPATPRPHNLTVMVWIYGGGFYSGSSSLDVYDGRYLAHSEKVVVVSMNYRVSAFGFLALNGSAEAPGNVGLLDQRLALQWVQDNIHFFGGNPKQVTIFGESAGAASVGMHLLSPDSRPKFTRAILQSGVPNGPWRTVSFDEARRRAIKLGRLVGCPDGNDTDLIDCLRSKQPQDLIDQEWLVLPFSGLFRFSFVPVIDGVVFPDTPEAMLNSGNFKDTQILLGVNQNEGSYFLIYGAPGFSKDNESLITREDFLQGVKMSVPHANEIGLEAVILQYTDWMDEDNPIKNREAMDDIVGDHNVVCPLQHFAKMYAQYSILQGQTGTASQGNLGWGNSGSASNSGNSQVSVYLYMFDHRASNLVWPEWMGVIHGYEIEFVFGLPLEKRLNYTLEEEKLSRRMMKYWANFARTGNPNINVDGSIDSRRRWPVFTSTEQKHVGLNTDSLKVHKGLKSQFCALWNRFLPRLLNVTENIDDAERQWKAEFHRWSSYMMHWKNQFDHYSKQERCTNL

[4] = Anti-inflammatory activity in […] cells assessed as inhibition of LPS-stimulated NO release at 10 uM preincubated for 30 mins followed by LPS stimulation and measured after 24 hrs by Griess reagent based assay relative to control; assay type: functional; details: BV-2
Outline: (§1)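 BV-2 cells cultured 24 h in DMEM (10% FBS, glutamine, pyruvate, pen/strep) at 37 °C, 5% CO2. Compound (DMSO stock diluted in PBS) added 30 min before LPS (1.0 µg/mL), then 24 h. Nitrite in supernatant measured by Griess reagent for 10 min at room temperature, A540, against a NaNO2 standard curve. Triplicate wells; mean ± SD of three independent experiments.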

[5] = target: T1, Acetylcholinesterase; assay: Inhibition of rat cortex AChE using acetylthiocholine iodide as substrate after 15 mins by Ellman's method
[6] = Effective permeability of the compound in PBS/EtOH at 100 ug/ml after 18 hrs by PAMPA; assay type: ADME; details: read-out: Peff
[7] = species on record: Homo sapiens; assay: Anti-inflammatory activity in […] cells assessed as inhibition of LPS-stimulated TNFalpha release preincubated for 30 mins followed by LPS stimulation and measured after 24 hrs by ELISA; assay type: functional, cell-based
Outline: (§2)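 Confluent BV-2 cells in DMEM preincubated 30 min with compound, tested over 0.5–10 µM, then stimulated with LPS (1.0 µg/mL) for 24 h. Released TNF-α measured by ELISA following kit instructions. Triplicate wells; mean ± SD of three independent experiments.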

[8] = target: T2, Amyloid-beta precursor protein (Homo sapiens, UniProt P05067); assay: Inhibition of human amyloid beta (1 to 42) self-induced aggregation at 25 uM after 24 hrs by Thioflavin T based fluorometric assay relative to control
T2 sequence (P05067 whole entry): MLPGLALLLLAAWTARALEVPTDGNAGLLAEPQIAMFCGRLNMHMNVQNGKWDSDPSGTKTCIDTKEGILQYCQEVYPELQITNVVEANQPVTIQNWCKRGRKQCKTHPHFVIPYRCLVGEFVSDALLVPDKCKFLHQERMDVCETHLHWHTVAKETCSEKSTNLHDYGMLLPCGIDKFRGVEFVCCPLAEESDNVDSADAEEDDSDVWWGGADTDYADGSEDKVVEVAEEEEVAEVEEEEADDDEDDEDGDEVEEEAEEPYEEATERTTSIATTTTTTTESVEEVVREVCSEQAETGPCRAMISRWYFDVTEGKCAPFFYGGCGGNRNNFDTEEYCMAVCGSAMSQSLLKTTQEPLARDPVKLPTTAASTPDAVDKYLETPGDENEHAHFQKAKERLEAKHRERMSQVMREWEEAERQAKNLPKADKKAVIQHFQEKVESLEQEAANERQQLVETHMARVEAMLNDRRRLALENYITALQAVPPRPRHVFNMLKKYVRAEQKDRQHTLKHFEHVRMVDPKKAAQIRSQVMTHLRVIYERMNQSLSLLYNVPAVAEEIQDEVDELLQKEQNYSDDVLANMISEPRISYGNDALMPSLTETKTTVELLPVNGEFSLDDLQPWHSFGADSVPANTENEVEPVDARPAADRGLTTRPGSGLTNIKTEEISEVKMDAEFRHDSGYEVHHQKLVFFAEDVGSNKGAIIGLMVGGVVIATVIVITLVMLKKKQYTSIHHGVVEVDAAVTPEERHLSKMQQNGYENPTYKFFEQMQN
Outline: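 Aβ1-42 (25 µM final) incubated with compound (25 µM final) in 50 mM phosphate buffer, pH 7.4, for 24 h at 37 °C under a sealing film. ThT (5 µM) in 50 mM glycine-NaOH, pH 8.5, then added and fluorescence measured. Triplicate; mean ± SD of three independent experiments.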

[9] = target: Butyrylcholinesterase (Rattus norvegicus, UniProt Q9JKC1); assay: Inhibition of rat serum BuChE using butyrylthiocholine iodide as substrate after 15 mins by Ellman's method; assay type: ADME
Butyrylcholinesterase, sequence (Q9JKC1 whole entry): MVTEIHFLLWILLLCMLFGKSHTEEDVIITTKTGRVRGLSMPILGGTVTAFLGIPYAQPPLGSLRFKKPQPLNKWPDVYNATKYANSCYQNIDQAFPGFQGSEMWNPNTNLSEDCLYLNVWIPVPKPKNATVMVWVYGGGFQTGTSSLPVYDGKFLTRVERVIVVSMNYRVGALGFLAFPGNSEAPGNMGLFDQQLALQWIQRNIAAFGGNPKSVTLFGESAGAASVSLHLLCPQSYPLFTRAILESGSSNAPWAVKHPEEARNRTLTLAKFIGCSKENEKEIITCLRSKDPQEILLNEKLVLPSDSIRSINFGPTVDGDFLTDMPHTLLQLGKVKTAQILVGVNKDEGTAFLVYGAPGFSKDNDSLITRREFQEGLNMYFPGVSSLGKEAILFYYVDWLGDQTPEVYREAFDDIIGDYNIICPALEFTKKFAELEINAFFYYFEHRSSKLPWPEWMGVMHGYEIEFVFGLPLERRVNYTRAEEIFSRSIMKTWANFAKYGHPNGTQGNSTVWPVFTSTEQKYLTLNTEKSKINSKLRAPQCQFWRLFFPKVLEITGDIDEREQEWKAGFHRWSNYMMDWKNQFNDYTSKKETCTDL

[10] = Inhibition of Cu2+ induced human amyloid beta (1 to 42) aggregation at 25 uM after 24 hrs by Thioflavin T based fluorometric assay relative to control
Outline: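 Aβ1-42 (25 µM) and Cu2+ (25 µM) in HEPES buffer (20 mM, pH 6.6, 150 mM NaCl), with or without compound (25 µM final), incubated 24 h at 37 °C. ThT (5 µM) in glycine-NaOH, pH 8.5, added and fluorescence read. Triplicate; three independent experiments.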

[11] = target: T2, Amyloid-beta precursor protein; assay: Disaggregation of self-induced preformed fibrils of human amyloid beta (1 to 42) at 25 uM after 24 hrs by Thioflavin T based fluorometric assay relative to control
Outline: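 Aβ1-42 diluted in HEPES buffer (20 mM, pH 6.6, 150 mM NaCl) and pre-aggregated 24 h at 37 °C. Compound (25 µM) then added for another 24 h at 37 °C on a sealed plate. Remaining fibrils read by ThT fluorescence in glycine-NaOH, pH 8.5. Triplicate; three independent experiments.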

[12] = Disaggregation of Cu2+ induced preformed fibrils of human amyloid beta (1 to 42) at 25 uM after 24 hrs by Thioflavin T based fluorometric assay relative to control
Outline: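 Aβ1-42 (25 µM) with Cu2+ (25 µM) in HEPES buffer pre-aggregated 24 h at 37 °C. Compound (25 µM) then added for a further 24 h at 37 °C. Fibril content measured by ThT fluorescence (glycine-NaOH, pH 8.5). Triplicate; three independent experiments.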

[13] = Effect on TNFalpha release in […] cells up to 10 uM after 24 hrs by ELISA; assay type: ADME, cell-based
Outline: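 BV-2 cells exposed to compound up to 10 µM with no added LPS. TNF-α in the medium measured by ELISA. Mean ± SD of three independent experiments.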

[14] = species on record: Homo sapiens; assay: Anti-inflammatory activity in […] cells assessed as inhibition of LPS-stimulated NO release preincubated for 30 mins followed by LPS stimulation and measured after 24 hrs by Griess reagent based assay; assay type: functional, cell-based
[15] = Anti-inflammatory activity in […] cells assessed as inhibition of LPS-stimulated TNFalpha release at 10 uM preincubated for 30 mins followed by LPS stimulation and measured after 24 hrs by ELISA relative to control; assay type: functional; details: BV-2; outline: as §2
[16] = species on record: Homo sapiens; assay: Anti-inflammatory activity in […] cells assessed as inhibition of LPS-stimulated TNFalpha release at 0.5 uM preincubated for 30 mins followed by LPS stimulation and measured after 24 hrs by ELISA; assay type: functional, cell-based; outline: as §2
[17] = Effect on NO release in […] cells up to 10 uM after 24 hrs by Griess reagent based assay; assay type: ADME, cell-based
Outline: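 BV-2 cells in DMEM treated with compound alone, without LPS, up to 10 µM. Nitrite in culture supernatant measured by Griess reagent (A540) against a NaNO2 standard curve. Mean ± SD of three independent experiments.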

[18] = Cytotoxicity against […] cells assessed as decrease in cell viability up to 10 uM preincubated for 30 mins followed by LPS stimulation and measured after 24 hrs by MTT assay; assay type: cell-based
Outline: (§3)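 BV-2 cells grown 24 h, then treated with compound (0.5, 2.5, 10.0 µM) for 30 min, with or without LPS (1.0 µg/mL), for a further 24 h. MTT (5 mg/mL) added for 4 h, formazan dissolved in DMSO, A490 read. Viability given as percent of untreated cells. Triplicate wells; three independent experiments.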

[19] = Cytotoxicity against […] cells assessed as decrease in cell viability up to 10 uM measured after 24 hrs by MTT assay; assay type: cell-based; outline: as §3
[20] = Anti-inflammatory activity in […] cells assessed as inhibition of LPS-stimulated NO release at 2.5 uM preincubated for 30 mins followed by LPS stimulation and measured after 24 hrs by Griess reagent based assay relative to control; assay type: functional; details: BV-2; outline: as §1
[21] = Anti-inflammatory activity in […] cells assessed as inhibition of LPS-stimulated TNFalpha release at 2.5 uM preincubated for 30 mins followed by LPS stimulation and measured after 24 hrs by ELISA relative to control; assay type: functional; details: BV-2; outline: as §2
[22] = target: T2, Amyloid-beta precursor protein; assay: Inhibition of human amyloid beta (1 to 42) self-induced aggregation after 24 hrs by Thioflavin T based fluorometric assay
Outline: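 Self-induced Aβ1-42 aggregation (25 µM peptide) in phosphate buffer, pH 7.4, for 24 h at 37 °C with varying compound concentrations. Aggregation read by ThT fluorescence (5 µM ThT, glycine-NaOH pH 8.5).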

[23] = target: Acetylcholinesterase (Homo sapiens, UniProt P22303); assay: Inhibition of acetylcholinesterase (unknown origin)
Acetylcholinesterase (Homo sapiens, UniProt P22303), sequence (P22303 whole entry): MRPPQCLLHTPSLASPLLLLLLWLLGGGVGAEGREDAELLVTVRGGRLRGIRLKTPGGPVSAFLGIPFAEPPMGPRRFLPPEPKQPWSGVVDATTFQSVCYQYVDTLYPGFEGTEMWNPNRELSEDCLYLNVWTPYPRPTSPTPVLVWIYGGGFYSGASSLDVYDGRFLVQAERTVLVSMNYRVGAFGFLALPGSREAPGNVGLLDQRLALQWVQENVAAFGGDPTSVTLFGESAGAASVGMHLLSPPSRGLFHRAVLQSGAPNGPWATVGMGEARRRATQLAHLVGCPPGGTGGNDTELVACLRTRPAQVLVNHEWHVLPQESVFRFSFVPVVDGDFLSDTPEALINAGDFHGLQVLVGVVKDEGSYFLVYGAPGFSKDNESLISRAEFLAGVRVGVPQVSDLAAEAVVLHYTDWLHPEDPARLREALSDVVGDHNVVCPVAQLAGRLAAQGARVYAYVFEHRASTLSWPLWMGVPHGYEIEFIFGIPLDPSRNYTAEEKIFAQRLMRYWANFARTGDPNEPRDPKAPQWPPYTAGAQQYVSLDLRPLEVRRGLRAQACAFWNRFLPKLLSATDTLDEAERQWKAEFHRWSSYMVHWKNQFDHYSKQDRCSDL

SMILES | Activity [2] [equiv] | IC50 [3] [µM] | inhibition at 10 µM [4] [%] | IC50 [5] [µM] | inhibition [7] | inhibition [8] [%] | IC50 [9] [µM] | inhibition [10] [%] | Activity [11] [%] | Activity [12] [%] | Activity [13] | inhibition [14] | inhibition at 10 µM [15] [%] | inhibition [16] | Activity [17] | Activity [18] | Activity [19] | inhibition at 2.5 µM [20] [%] | inhibition at 2.5 µM [21] [%] | IC50 [22] [µM] | further results
CCN(CCCCCCNC1=CC(=O)C(NCCCCCCN(CC)Cc2ccccc2OC)=CC1=O)Cc1ccccc1OC [MEMOQUIN] | 0.77 |  |  |  |  |  |  |  |  |  |  |  |  |  |  |  |  |  |  |  | IC50 [1]: 0.00155 µM
CCN(CCCNC(=O)c1cc(O)c(C(=O)NCCCN(CC)Cc2ccccc2OC)cc1O)Cc1ccccc1OC | 1.1 | 11.4 | 50.8 | 0.67 | Dose-dependent effect | 98.2 | > 100 | 88.8 | 77.3 | 73.1 | Non-Toxic | Dose-dependent effect | 41.1 | inactive | Non-Toxic | Non-Toxic | Non-Toxic | 35 | 28.2 | 2.41 | Papp at 18 h, 100 ug/ml [6]: 4.23 ×10⁻⁶ cm/s
COc1ccccc1CN(C)CCCCNC(=O)c1cc(O)c(C(=O)NCCCCN(C)Cc2ccccc2OC)cc1O | 0.64 | 5.87 | 57.5 | 7.37 | Dose-dependent effect | 98.6 | 19.2 | 65.4 | 80.3 | 76.3 | Non-Toxic | Dose-dependent effect | 59.4 | inactive | Non-Toxic | Non-Toxic | Non-Toxic | 36.7 | 32.9 | 3.45 | 
CCN(CCCCCCNC(=O)c1cc(O)c(C(=O)NCCCCCCN(CC)Cc2ccccc2OC)cc1O)Cc1ccccc1OC | 1.43 | 6.75 | 63.3 | 1.68 | Dose-dependent effect | 99.6 | > 100 | 89.9 | 83.8 | 85.3 | Non-Toxic | Dose-dependent effect | 50.6 | inactive | Non-Toxic | Non-Toxic | Non-Toxic | 33.3 | 20.6 | 3.31 | Papp at 18 h, 100 ug/ml [6]: 5.54 ×10⁻⁶ cm/s
O=C(O)c1ccccc1O [SALICYLIC ACID] |  |  |  |  |  |  |  |  |  |  |  |  |  |  |  |  |  |  |  |  | IC50 [23]: 346 µM
